Active and inactive are the calls of the source. The rule behind the calls is not given here.
Tests used:
[1] = Solubility in assay condition at 50 uM; assay type: physicochemical
[2] = molecular target: T1, DNA topoisomerase 1 (Homo sapiens) (UniProt P11387); assay: Induction of human recombinant topoisomerase 1-mediated cleavage of 32P-labeled linearized pRYG plasmid DNA at 25 uM after 30 mins by agarose gel electrophoresis
T1 sequence (whole entry): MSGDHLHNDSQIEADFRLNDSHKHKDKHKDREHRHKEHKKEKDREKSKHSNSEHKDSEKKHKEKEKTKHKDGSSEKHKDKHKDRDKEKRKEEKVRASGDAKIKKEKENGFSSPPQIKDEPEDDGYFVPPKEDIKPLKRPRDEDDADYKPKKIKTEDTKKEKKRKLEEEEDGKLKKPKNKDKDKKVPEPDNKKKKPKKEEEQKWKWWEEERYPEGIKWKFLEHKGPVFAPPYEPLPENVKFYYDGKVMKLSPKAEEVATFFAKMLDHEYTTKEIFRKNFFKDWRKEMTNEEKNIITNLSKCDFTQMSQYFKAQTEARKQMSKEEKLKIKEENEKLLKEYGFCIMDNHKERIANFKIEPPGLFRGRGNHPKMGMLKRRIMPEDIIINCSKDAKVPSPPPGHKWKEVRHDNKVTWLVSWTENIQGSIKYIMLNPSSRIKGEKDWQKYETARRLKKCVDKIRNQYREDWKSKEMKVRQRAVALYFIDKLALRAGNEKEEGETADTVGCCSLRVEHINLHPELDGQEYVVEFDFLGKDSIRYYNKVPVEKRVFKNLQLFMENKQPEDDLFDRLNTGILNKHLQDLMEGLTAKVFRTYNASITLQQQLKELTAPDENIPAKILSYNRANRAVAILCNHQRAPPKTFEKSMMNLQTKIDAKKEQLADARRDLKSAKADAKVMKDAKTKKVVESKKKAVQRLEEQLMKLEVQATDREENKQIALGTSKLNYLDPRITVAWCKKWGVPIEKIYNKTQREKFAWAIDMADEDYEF
Procedure, shortened: (§1)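 Recombinant human Top I was incubated with HindIII-linearised pRYG plasmid, 3'-end-labelled with [α-32P]dCTP by Klenow fill-in (about 100000 cpm per reaction). Reactions were stopped with SDS and proteinase K at 45 °C, alkali-denatured, run on a 1% agarose gel and autoradiographed.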

[3] = tested on: HT-29; assay: Reduction in topoisomerase 1 expression in human HT-29 cells by immunocytochemistry; assay type: functional, cell-based
Procedure, shortened: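 HT-29 and SKOV-3 cells were grown on slides and treated with compound at several concentrations, with an untreated control. Cells were fixed and permeabilised, and endogenous peroxidase was quenched with 0.3% H2O2/methanol. After blocking with 10% goat serum, slides were stained with anti-Top I (1:100, 10 h), then biotinylated secondary and avidin-biotin-HRP, and developed with DAB.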

[4] = tested on: A549; assay: Cytotoxicity against human A549 cells expressing wild type p53 after 48 hrs by SRB assay; assay type: functional, cell-based; details: A549, 48 h
Procedure, shortened: (§2)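 Cell lines came from CCRC, Taiwan. Cells were seeded at about 5 × 10^3 per well and left overnight. They were then given serum-free medium containing 0-10 μM compound (0.08-10 μM serial dilutions) for 48 h at 37 °C. Cells were fixed with TCA (10% final), stained with SRB (0.4% final), and the dye was dissolved in 10 mM Tris with A515 read. IC50 was taken from a fitted log concentration-response curve.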

[5] = tested on: HT-29; assay: Induction of apoptosis in human HT-29 cells assessed as apoptotic cells at 10 ug/mL after 24 hrs by annexin V/propidium iodide-based flow cytometry; assay type: functional
Procedure, shortened: (§3)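 SKOV-3 or HT-29 cells (1-5 × 10^6 cells/mL) were incubated with 0, 5 or 10 μg/mL compound for 24 h. They were then washed and stained with EGFP-Annexin V/PI and analysed immediately by flow cytometry. Annexin V+/PI− cells were scored as apoptotic; PI-permeant cells were scored as necrotic.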

[6] = tested on: HT-29; assay: Induction of apoptosis in human HT-29 cells assessed as apoptotic cells at 5 ug/mL after 24 hrs by annexin V/propidium iodide-based flow cytometry; assay type: functional; procedure, shortened: as §3
[7] = tested on: Mus musculus; assay: Toxicity in athymic BALB/c nude mouse xenografted with human HT-29 cells assessed as morbidity at 75 mg/kg, ip for 10 days measured after 30 days; assay type: organism-based; design: dose 75 mg/kg, route intraperitoneal; details: in vivo, 720 h
Procedure, shortened: (§4)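 Nude mouse HT-29 xenograft model as above: female athymic BALB/c, 18-22 g, n=6 per group. Dosing was i.p. daily in 400 μL for 10 consecutive days at 75 or 150 mg/kg, with saline controls. Body weight and tumour volume were recorded every 4 days, and the study ended on day 30. Weights were compared with controls by Student's t test.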

[8] = tested on: MCF7; assay: Cytotoxicity against estrogen receptor-positive human MCF7 cells expressing wild type p53 after 48 hrs by SRB assay; assay type: functional, cell-based; details: MCF7, 48 h; procedure, shortened: as §2
[9] = molecular target: T1, DNA topoisomerase 1 (Homo sapiens); assay: Induction of human topoisomerase 1-mediated chromosomal DNA strand breaks in HT-29 cells at 10 uM after 1 hr by comet assay; assay type: cell-based
Procedure, shortened: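 HT-29 cells were seeded at 1 × 10^4 per well and attached overnight, then treated for 1 h. Untreated cells served as negative control. Cells in low-melting agarose on precoated slides were lysed at pH 10.5 for 30 min at 4 °C and unwound in 300 mM NaOH/1 mM EDTA (pH >13) for 30 min at 4 °C. Electrophoresis ran 10 min at 16 V, with SYBR Gold staining. Read-out was mean % tail DNA from ≥50 nuclei, duplicates in three independent experiments.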

[10] = tested on: Mus musculus; assay: Toxicity in athymic BALB/c nude mouse xenografted with human HT-29 cells assessed as change in body weight at 150 mg/kg, ip for 10 days measured after 30 days; assay type: organism-based; design: dose 150 mg/kg, route intraperitoneal; details: in vivo, 720 h; procedure, shortened: as §4
[11] = tested on: Mus musculus; assay: Toxicity in athymic BALB/c nude mouse xenografted with human HT-29 cells assessed as morbidity at 150 mg/kg, ip for 10 days measured after 30 days; assay type: organism-based; design: dose 150 mg/kg, route intraperitoneal; details: in vivo, 720 h; procedure, shortened: as §4
[12] = tested on: THP-1; assay: Cytotoxicity against human THP1 cells expressing p53 mutant after 48 hrs by SRB assay; assay type: functional, cell-based; details: THP-1, 48 h
[13] = tested on: Mus musculus; assay: Toxicity in athymic BALB/c nude mouse xenografted with human HT-29 cells assessed as change in body weight at 75 mg/kg, ip for 10 days measured after 30 days; assay type: organism-based; design: dose 75 mg/kg, route intraperitoneal; details: in vivo, 720 h; procedure, shortened: as §4
[14] = tested on: PC-3; assay: Cytotoxicity against p53-deficient human PC3 cells after 48 hrs by SRB assay; assay type: functional, cell-based; details: PC-3, 48 h; procedure, shortened: as §2
[15] = tested on: HT-29; assay: Induction of apoptosis in human HT-29 cells assessed as morphological changes at 5 ug/mL after 24 hrs by immunostaining; assay type: functional, cell-based
Procedure, shortened: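 SKOV3 and HT-29 cells were treated with 0.25 or 5 μg/mL for 24 h. Cell morphology was assessed by microscopy after fixation in 4% formaldehyde and Hoechst 33342 staining (10 μg/mL), against an untreated control.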

[16] = tested on: DNA topoisomerase 2 (Bos taurus); assay: Inhibition of topoisomerase 2 at 200 uM
[17] = molecular target: T1, DNA topoisomerase 1 (Homo sapiens); assay: Induction of human recombinant topoisomerase 1-mediated cleavage of 32P-labeled linearized pRYG plasmid DNA at 2.5 uM after 30 mins by agarose gel electrophoresis; procedure, shortened: as §1

With `CCn1cc(-c2nc3ccc([N+](=O)[O-])cc3o2)c(=O)c2cc(F)c(N3CCNC(C)C3)c(F)c21` (stereo not given) the solubility [1] was “Insoluble”, the Activity [2] was “Active” and the Activity [3] was “Dose-dependent effect”. The GI50 [4] was 0.8 µM, the IC50 [4] was 1.5 µM and the Activity [5] was 35.9%. For the same compound, the Activity [6] was 23.5%, the Activity [7] was “Non-toxic” and the GI50 [8] was 3 µM. For the same compound, the IC50 [8] was 6.8 µM, the Activity [9] was 48% and the Activity [10] was “Non-toxic”. The Activity [11] was “Non-toxic”, the IC50 [12] was 3.5 µM and the Activity [13] was “Non-toxic”. The GI50 [14] was 3.3 µM, the IC50 [14] was 4.2 µM and the Activity [15] was “Active”. The inhibition [16] was “inactive” and the Activity [17] was “Active”.
